# ChEMBL document CHEMBL3098029, “Studies on the synthetic and structural aspects of benzosuberones bearing 2, 4-thiazolidenone moiety as potential anti-cancer agents” (Eur J Med Chem, 2014)
# Experiments:
# HEK293 = assay: Cytotoxicity against HEK293 cells by MTT assay; type: cell-based; details: Homo sapiens
# Summary of the method: (§1)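 Growth inhibition in 96-well plates, read by cell-mediated reduction of tetrazolium (MTT) to insoluble formazan, with doxorubicin as standard. Cell lines are A549 (alveolar adenocarcinoma, CCL-185), HeLa (cervical, CCL-2), MDA-MB-231 (breast, HTB26), MCF7 (breast, HTB22) and normal embryonic kidney HEK293. IC50 taken from plotted absorbance data, given as mean ± SD of three independent determinations.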
# A549 = assay: Cytotoxicity against human A549 cells by MTT assay; type: functional, cell-based; summary of the method: as §1
# MDA-MB-231 = assay: Cytotoxicity against human MDA-MB-231 cells by MTT assay; type: functional, cell-based; summary of the method: as §1
# HeLa = assay: Cytotoxicity against human HeLa cells by MTT assay; type: functional, cell-based; summary of the method: as §1
# MCF7 = assay: Cytotoxicity against human MCF7 cells by MTT assay; type: functional, cell-based; summary of the method: as §1
Compound,IC50 (HEK293) [µM],IC50 (A549) [µM],IC50 (MDA-MB-231) [µM],IC50 (HeLa) [µM],IC50 (MCF7) [µM]
COc1ccc(C(=O)CN2C(=O)S/C(=C\C3=C(Cl)c4ccccc4CCC3)C2=O)cc1,> 100,5.44,> 100,> 100,8.95
O=C(CN1C(=O)CSC1=O)c1ccc(Br)cc1,> 100,22.7,> 100,> 100,> 100
Cc1cc2c(cc1C)C(Cl)=C(/C=C1\SC(=O)N(CC(=O)c3ccc(Br)cc3)C1=O)CCC2,> 100,9.69,> 100,> 100,36.8
COc1cccc2c1C(=O)c1c(O)c3c(c(O)c1C2=O)C[C@@](O)(C(=O)CO)C[C@@H]3O[C@H]1C[C@H](N)[C@H](O)[C@H](C)O1 [DOXORUBICIN],> 100,–,–,–,–
Cc1ccc(C(=O)CN2C(=O)S/C(=C\C3=C(Cl)c4ccccc4CCC3)C2=O)cc1,> 100,> 100,5.84,7.89,> 100
O=C(CN1C(=O)CSC1=O)c1ccccc1,> 100,14.1,> 100,> 100,> 100
COc1ccc(C(=O)CN2C(=O)CSC2=O)cc1,> 100,> 100,> 100,> 100,> 100
Cc1cc2c(cc1C)C(Cl)=C(/C=C1\SC(=O)N(CC(=O)c3ccccc3)C1=O)CCC2,> 100,> 100,> 100,7.89,> 100
COc1ccc(C(=O)CN2C(=O)S/C(=C\C3=C(Cl)c4cc(C)c(C)cc4CCC3)C2=O)cc1,> 100,> 100,7.89,17.9,> 100
O=C(CN1C(=O)S/C(=C\C2=C(Cl)c3ccccc3CCC2)C1=O)c1ccc(Cl)cc1,> 100,> 100,> 100,> 100,> 100
Cc1ccc(C(=O)CN2C(=O)S/C(=C\C3=C(Cl)c4cc(C)c(C)cc4CCC3)C2=O)cc1,> 100,> 100,13.4,> 100,1.91
O=C1NC(=O)/C(=C/C2=C(Cl)c3ccccc3CCC2)S1,> 100,> 100,> 100,> 100,> 100
O=C(CN1C(=O)CSC1=O)c1ccc(Cl)cc1,14,> 100,> 100,> 100,> 100
O=C(CN1C(=O)S/C(=C\C2=C(Cl)c3ccccc3CCC2)C1=O)c1ccccc1,> 100,4.89,13.3,2.98,5.31
Cc1cc2c(cc1C)C(Cl)=C(/C=C1\SC(=O)N(CC(=O)c3ccc(Cl)cc3)C1=O)CCC2,> 100,3.49,> 100,> 100,9.85
Cc1ccc(C(=O)CN2C(=O)CSC2=O)cc1,> 100,17,> 100,> 100,> 100
O=C(CN1C(=O)S/C(=C\C2=C(Cl)c3ccccc3CCC2)C1=O)c1ccc(Br)cc1,> 100,5.75,> 100,> 100,51.7
Cc1cc2c(cc1C)C(Cl)=C(/C=C1\SC(=O)NC1=O)CCC2,> 100,5.39,5.79,5.89,> 100
